Reference: ChEMBL document CHEMBL4251738, “A BODIPY-Tagged Phosphono Peptide as Activity-Based Probe for Human Leukocyte Elastase” (ACS Med Chem Lett, 2018)
The source made the active and inactive calls. The calls are words filed in the database; no cut-off is given here.

Experiments:
[1] = biological target: T1, Neutrophil elastase (Homo sapiens) (UniProt P08246); assay: Irreversible inhibition of human leukocyte elastase assessed as ratio of Kinact to Ki using MeO-Suc-Ala-Ala-Pro-Val-pNA as substrate incubated over 60 mins by spectrophotometric method
T1 sequence (whole entry): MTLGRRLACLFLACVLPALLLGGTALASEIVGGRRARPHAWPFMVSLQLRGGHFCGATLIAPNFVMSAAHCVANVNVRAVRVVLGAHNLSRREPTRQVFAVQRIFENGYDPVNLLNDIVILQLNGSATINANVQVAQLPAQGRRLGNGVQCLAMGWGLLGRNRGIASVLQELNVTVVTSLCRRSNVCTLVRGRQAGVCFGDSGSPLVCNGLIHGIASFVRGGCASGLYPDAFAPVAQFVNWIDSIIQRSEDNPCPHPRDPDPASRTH
In short: (§1)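 From substrate-consumption progress curves, kobs values (means of duplicates) were plotted against inhibitor concentration. kinac/Ki was derived by linear regression as kinac/Ki = kobs/[I](1 + [S]/Km) + d, where d is an offset. SEM is from that regression.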

Bos taurus [2] = species on record: Bos taurus; assay: Inhibition of bovine chymotrypsin assessed as product formation at 1 uM using Suc-Ala-Ala-Pro-Phe-pNA as substrate incubated over 60 mins by spectrophotometric method
In short: (§2)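 Single-point test at 1 μM inhibitor, run in duplicate. Product formation was followed over 60 min. More than 90% product formation after 60 min was scored as no inhibition.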

[3] = biological target: T1, Neutrophil elastase (Homo sapiens); assay: Irreversible inhibition of human leukocyte elastase assessed as ratio of Kinact to Ki using MeO-Suc-Ala-Ala-Pro-Val-pNA as substrate by spectrophotometric method; details: TDE = time-dependent effect; in short: as §1
[4] = biological target: Prothrombin (Homo sapiens) (UniProt P00734); assay: Inhibition of human thrombin assessed as product formation at 1 uM using Z-Gly-Gly-Arg-AMC as substrate incubated over 60 mins by fluorimetric method; in short: as §2
Bos taurus [5] = species on record: Bos taurus; assay: Inhibition of bovine trypsin assessed as product formation at 1 uM using Suc-Ala-Ala-Pro-Arg-pNA as substrate incubated over 60 mins by spectrophotometric method; in short: as §2
[6] = biological target: Cathepsin B (Homo sapiens) (UniProt P07858); assay: Inhibition of human cathepsin B assessed as product formation at 1 uM using Z-Arg-Arg-pNA as substrate incubated over 60 mins by spectrophotometric method; in short: as §2
[7] = biological target: Procathepsin L (Homo sapiens) (UniProt P07711); assay: Inhibition of human cathepsin L assessed as product formation at 1 uM using Z-Phe-Arg-pNA as substrate incubated over 60 mins by spectrophotometric method; in short: as §2
Sequence of Procathepsin L (Homo sapiens) (P07711 114-333 limits assumed): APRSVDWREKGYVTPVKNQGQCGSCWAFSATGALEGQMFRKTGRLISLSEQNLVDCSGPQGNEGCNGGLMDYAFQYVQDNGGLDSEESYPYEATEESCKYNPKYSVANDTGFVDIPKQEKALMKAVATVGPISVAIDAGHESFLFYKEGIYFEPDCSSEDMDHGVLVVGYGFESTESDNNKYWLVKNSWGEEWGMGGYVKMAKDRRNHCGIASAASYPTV

[8] = biological target: Coagulation factor X (Bos taurus) (UniProt P00743); assay: Inhibition of bovine factor 10a assessed as product formation at 1 uM using Boc-Ile-Glu-Gly-Arg-AMC as substrate incubated over 60 mins by fluorimetric method; in short: as §2
Sequence of Coagulation factor X (Bos taurus) (P00743 41-180 limits assumed): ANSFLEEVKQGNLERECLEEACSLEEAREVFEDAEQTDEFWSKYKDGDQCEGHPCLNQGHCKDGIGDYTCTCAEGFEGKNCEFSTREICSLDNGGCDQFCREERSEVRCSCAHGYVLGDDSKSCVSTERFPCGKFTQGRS
Sequence of Coagulation factor X (Bos taurus) (P00743 234-492 limits assumed): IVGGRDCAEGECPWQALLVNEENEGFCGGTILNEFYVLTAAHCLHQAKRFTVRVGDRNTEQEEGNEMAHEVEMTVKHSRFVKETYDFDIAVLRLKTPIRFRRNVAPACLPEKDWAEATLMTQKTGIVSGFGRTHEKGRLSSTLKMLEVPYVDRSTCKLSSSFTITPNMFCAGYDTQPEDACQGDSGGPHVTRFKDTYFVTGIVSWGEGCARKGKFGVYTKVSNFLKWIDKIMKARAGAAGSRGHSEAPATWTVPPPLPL

[9] = biological target: T2, Pancreatic elastase (Sus scrofa) (UniProt P08419+P00772); assay: Inhibition of porcine pancreatic elastase assessed as product formation at 1 uM using MeO-Suc-Ala-Ala-Pro-Val-pNA as substrate incubated over 60 mins by spectrophotometric method; assay type: protein assay; in short: as §2
[10] = biological target: T2, Pancreatic elastase (Sus scrofa); assay: Inhibition of porcine pancreatic elastase assessed as ratio of Kinact to Ki using MeO-Suc-Ala-Ala-Pro-Val-pNA as substrate incubated over 60 mins by spectrophotometric method; assay type: protein assay; in short: as §1
[11] = biological target: T1, Neutrophil elastase (Homo sapiens); assay: Irreversible inhibition of human leukocyte elastase at 20 nM using MeO-Suc-Ala-Ala-Pro-Val-pNA as substrate incubated for 30 mins followed by substrate addition
[12] = biological target: T1, Neutrophil elastase (Homo sapiens); assay: Binding affinity to human leukocyte elastase at 2.5 uM incubated for 20 mins followed by HEK cell lysate addition by Coomassie brilliant blue G-250 staining based assay
In short: (§3)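 HLE (600 ng) was incubated with 2.5 μM probe for 20 min. HEK cell lysate (9 μg) was added either before or after that incubation. Lysate alone and HLE alone were run as reference lanes. Samples went on SDS-PAGE, read by in-gel fluorescence and then by Coomassie staining.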

[13] = biological target: T1, Neutrophil elastase (Homo sapiens); assay: Inhibition of human leukocyte elastase at 2.5 uM preincubated with sivelestat for 5 mins followed by compound addition measured after 20 mins in presence of sivelestat by Coomassie brilliant blue G-250 staining based assay
In short: (§4)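 It was then incubated with 2.5 μM probe. Samples were resolved by SDS-PAGE, read by in-gel fluorescence and then by Coomassie staining.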

[14] = biological target: T1, Neutrophil elastase (Homo sapiens); assay: Binding affinity to human leukocyte elastase at 2.5 uM incubated for 20 mins followed by HEK cell lysate addition by in gel fluorescence detection based SDS-PAGE analysis; in short: as §3
[15] = biological target: T1, Neutrophil elastase (Homo sapiens); assay: Inhibition of human leukocyte elastase at 2.5 uM preincubated with sivelestat for 5 mins followed by compound addition measured after 20 mins in presence of sivelestat by in gel fluorescence detection based SDS-PAGE analysis; in short: as §4
[16] = biological target: T1, Neutrophil elastase (Homo sapiens); assay: Binding affinity to human leukocyte elastase at 2.5 uM incubated for 20 mins post HEK cell lysate addition by Coomassie brilliant blue G-250 staining based assay; in short: as §3
[17] = biological target: T1, Neutrophil elastase (Homo sapiens); assay: Binding affinity to human leukocyte elastase at 2.5 uM after 20 mins by in gel fluorescence detection based SDS-PAGE analysis
In short: (§5)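 Varying amounts of HLE were incubated with 2.5 μM fluorescent probe and then run on SDS-PAGE. Labeled HLE was read by in-gel fluorescence as bands at about 29 kDa. The same gel was then stained with Coomassie.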

[18] = biological target: T1, Neutrophil elastase (Homo sapiens); assay: Binding affinity to human leukocyte elastase at 2.5 uM after 20 mins by Coomassie brilliant blue G-250 staining based assay; in short: as §5
[19] = biological target: T1, Neutrophil elastase (Homo sapiens); assay: Binding affinity to human leukocyte elastase at 2.5 uM incubated for 20 mins post HEK cell lysate addition by in gel fluorescence detection based SDS-PAGE analysis; in short: as §3
[20] = biological target: T1, Neutrophil elastase (Homo sapiens); assay: Irreversible inhibition of human leukocyte elastase at 50 nM using MeO-Suc-Ala-Ala-Pro-Val-pNA as substrate incubated for 30 mins followed by substrate addition
[21] = biological target: T1, Neutrophil elastase (Homo sapiens); assay: Binding affinity to human leukocyte elastase at 160 ng after 20 mins by in gel fluorescence detection based SDS-PAGE analysis; in short: as §5
Bos taurus [22] = species on record: Bos taurus; assay: Inhibition of bovine chymotrypsin assessed as ratio of Kinact to Ki using Suc-Ala-Ala-Pro-Phe-pNA as substrate incubated over 60 mins by spectrophotometric method; in short: as §1

Row | SMILES | inhibition (Bos taurus [2]) | inhibition [3] | inhibition [4] | inhibition (Bos taurus [5]) | inhibition [6] | inhibition [7] | inhibition [8] | Ratio [1] | Ratio [10] | also measured
1 | CC(C)(C)C(=O)Oc1ccc(S(=O)(=O)Nc2ccccc2C(=O)NCC(=O)O)cc1 | – | – | – | – | – | – | – | – | – | inhibition [1]: Dose-dependent effect
2 | CSc1ccc(OP(=O)(Oc2ccc(SC)cc2)[C@H](NC(=O)[C@@H]2CCCN2C(=O)[C@@H](NC(=O)OC(C)(C)C)C(C)C)C(C)C)cc1 | > 90% | Tde | > 90% | > 90% | > 90% | > 90% | > 90% | 1000 M⁻¹ s⁻¹ | – | inhibition [9]: > 90%
3 | CSc1ccc(OP(=O)(Oc2ccc(SC)cc2)[C@@H](NC(=O)[C@@H]2CCCN2C(=O)[C@@H](NC(=O)OC(C)(C)C)C(C)C)C(C)C)cc1 | > 90% | Tde | > 90% | > 90% | > 90% | > 90% | > 90% | 399000 M⁻¹ s⁻¹ | 7990 M⁻¹ s⁻¹ | inhibition [11]: Active
4 | CSc1ccc(OP(=O)(Oc2ccc(SC)cc2)[C@@H](NC(=O)[C@@H]2CCCN2C(=O)[C@@H](NC(=O)Cn2cc(-c3ccc(C4=C5C(C)=CC(C)=[N+]5[B-](F)(F)n5c(C)cc(C)c54)cc3)nn2)C(C)C)C(C)C)cc1 | – | – | > 90% | > 90% | > 90% | > 90% | > 90% | 88400 M⁻¹ s⁻¹ | 1440 M⁻¹ s⁻¹ | Activity [12]: Active; inhibition [13]: inactive; Activity [14]: Active; inhibition [15]: inactive; Activity [16]: Active; Activity [17]: Active; Activity [18]: Active; Activity [19]: Active; inhibition [20]: Active; Activity [21]: Active; Ratio (Bos taurus [22]): 565 M⁻¹ s⁻¹
